Test results reported in ChEMBL document CHEMBL4038281, “Competitive protein tyrosine phosphatase 1B (PTP1B) inhibitors, prenylated caged xanthones from Garcinia hanburyi and their inhibitory mechanism” (Bioorg Med Chem, 2017).

How the values were obtained:
[1] = target: T1, Tyrosine-protein phosphatase non-receptor type 1 (Homo sapiens, UniProt P18031); assay: Inhibition of recombinant human PTP1B (1 to 322 residues) expressed in Escherichia coli using pNPP as substrate by Dixon plot analysis
T1 sequence (P18031 whole entry): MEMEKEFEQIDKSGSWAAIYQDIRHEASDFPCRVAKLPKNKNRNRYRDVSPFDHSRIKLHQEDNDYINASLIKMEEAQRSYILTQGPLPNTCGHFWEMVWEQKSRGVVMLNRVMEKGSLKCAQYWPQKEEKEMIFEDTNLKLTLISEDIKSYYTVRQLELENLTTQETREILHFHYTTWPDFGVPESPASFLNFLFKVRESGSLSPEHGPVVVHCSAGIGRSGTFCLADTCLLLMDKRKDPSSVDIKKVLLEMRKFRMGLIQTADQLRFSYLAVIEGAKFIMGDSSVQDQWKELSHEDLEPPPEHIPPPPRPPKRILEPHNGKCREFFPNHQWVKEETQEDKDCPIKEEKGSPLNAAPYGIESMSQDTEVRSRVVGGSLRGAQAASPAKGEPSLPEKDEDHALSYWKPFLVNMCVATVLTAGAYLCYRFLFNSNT
Summary of the method: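 Initial velocity with pNPP was recorded over a range of inhibitor concentrations in 25 mM Tris-HCl (pH 7.5) buffer with EDTA, b-mercaptoethanol and DTT at 37 °C, read at 405 nm. Data were fitted by nonlinear regression, and inhibition constants were taken from Dixon plots.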

[2] = target: T1, Tyrosine-protein phosphatase non-receptor type 1; assay: Inhibition of recombinant human PTP1B (1 to 322 residues) expressed in Escherichia coli using pNPP as substrate incubated for 10 mins measured for 30 mins by spectrometric analysis
Summary of the method: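 Enzyme (1 mg/mL stock) was mixed with sample in DMSO and 4 mM pNPP stock in 25 mM Tris-HCl pH 7.5, 1 mM EDTA, 2 mM b-mercaptoethanol and 1 mM DTT.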

[3] = target: T1, Tyrosine-protein phosphatase non-receptor type 1; assay: Inhibition of recombinant human PTP1B (1 to 322 residues) expressed in Escherichia coli using pNPP as substrate preincubated for 60 mins followed by substrate addition measured at 30 secs interval for 10 mins by UV-spectrophotmetric method; settings: read-out: Ki(app)
Summary of the method: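 Activity was read continuously by UV spectrophotometry for 10 min, giving progress curves of 20 points at 30 s intervals. Fixed substrate and several inhibitor levels were used, and any lag was excluded. vi, vs and Kobs were obtained by fitting the progress curves.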

Compound | Ki [1] | IC50 [2] | Ki [3]
COC1=C2C(=O)c3c(O)c4c(c(CC=C(C)C)c3O[C@@]23[C@H]2C[C@@H]1C(=O)[C@]3(CC=C(C)C)OC2(C)C)O[C@](C)(CCC=C(C)C)C=C4 | 4380 nM | 12800 nM | –
CC(C)=CCc1c2c(c(O)c3c1O[C@]14C(=C[C@@H]5C[C@H]1C(C)(C)O[C@@]4(/C=C(/C)CO)C5=O)C3=O)C=CC(C)(C)O2 | 29300 nM | 70200 nM | –
CO[C@@H]1C2C(=O)c3c(O)c(C/C=C(\C)CCC=C(C)C)c(O)c(CC=C(C)C)c3O[C@@]23[C@H]2C[C@@H]1C(=O)[C@]3(C/C=C(/C)C(=O)O)OC2(C)C (stereo partly specified) | 390 nM | 930 nM | –
CC(C)=CCc1c2c(c(O)c3c1O[C@]14C(=C[C@@H]5C[C@H]1C(C)(C)O[C@@]4(CC=C(C)C)C5=O)C3=O)C=CC(C)(C)O2 | – | > 200000 nM | –
CO[C@@H]1C2C(=O)c3c(O)c4c(c(CC=C(C)C)c3O[C@@]23[C@H]2C[C@@H]1C(=O)[C@]3(C/C=C(/C)C(=O)O)OC2(C)C)OC(C)(C)C=C4 (stereo partly specified) | 1750 nM | 4440 nM | –
CO[C@@H]1C2C(=O)c3c(O)c4c(c(CC=C(C)C)c3O[C@@]23[C@H]2C[C@@H]1C(=O)[C@]3(C/C=C(/C)C(=O)O)OC2(C)C)O[C@](C)(CCC=C(C)C)C=C4 (stereo partly specified) | 300 nM | 740 nM | –
CC(C)=CCC/C(C)=C/Cc1c(O)c(CC=C(C)C)c2c(c1O)C(=O)C1=C[C@@H]3C[C@H]4C(C)(C)O[C@@](C/C=C(/C)C(=O)O)(C3=O)[C@@]14O2 [GAMBOGENIC ACID] | 1210 nM | 3470 nM | –
CC(C)=CCC[C@]1(C)C=Cc2c(O)c3c(c(CC=C(C)C)c2O1)O[C@]12C(=C[C@@H]4C[C@H]1C(C)(C)O[C@@]2(C/C=C(/C)C(=O)O)C4=O)C3=O [GAMBOGIC ACID] | 190 nM | 470 nM | 499 nM
